PMC5955861 (Oncogene, 2018)

Tests used:
Kasumi-3 = assay: alamarBlue cell proliferation assay; assay type: cell-based
Method in brief: (§1)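 Leukemia, lymphoma and myeloma lines (from ATCC or DSMZ, grown per supplier instructions, STR-authenticated; GFP-labelled sublines where stated) were incubated with test compound in 96-well flat-bottom plates. Viability was read by alamarBlue conversion, and EC50 was taken from the concentration-response.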

MOLT-3 = assay: alamarBlue cell proliferation assay; assay type: cell-based; conditions: Homo sapiens
Method in brief: as §1

MOLP-8 GFP = assay: alamarBlue cell proliferation assay; assay type: cell-based; conditions: Homo sapiens
Method in brief: as §1

SU-DHL6 = assay: alamarBlue cell proliferation assay; assay type: cell-based; conditions: Homo sapiens, SU-DHL-6
Method in brief: (§2)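 Cell lines from ATCC or DSMZ were cultured per supplier's instructions and STR-authenticated. MV-4-11B is a clone of MV-4-11 carrying heterozygous TP53 c.742C>T (p.R248W). Cells were exposed to test compound in 96-well format, and viability was read after incubation with alamarBlue.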

DOHH-2 = assay: alamarBlue cell proliferation assay; assay type: cell-based; conditions: Homo sapiens
Method in brief: as §1

NOMO-1 = assay: alamarBlue cell proliferation assay; assay type: cell-based; conditions: Homo sapiens
Method in brief: as §1

OPM-2 = assay: alamarBlue cell proliferation assay; assay type: cell-based; conditions: Homo sapiens
Method in brief: as §1

MHH-PREB-1 = assay: alamarBlue cell proliferation assay; assay type: cell-based; conditions: Homo sapiens
Method in brief: as §1

MV-4-11B cells [1] = assay: FACS cell cycle profile; assay type: cell-based; conditions: 72 h, 30 nM and 100 nM
THP-1 GFP = assay: alamarBlue cell proliferation assay; assay type: cell-based; conditions: Homo sapiens
Method in brief: as §2

OCI-Ly19 = assay: alamarBlue cell proliferation assay; assay type: cell-based; conditions: Homo sapiens
Method in brief: as §1

MOLM-13 GFP = assay: alamarBlue cell proliferation assay; assay type: cell-based; conditions: Homo sapiens
Method in brief: as §1

HBL-1 = assay: alamarBlue cell proliferation assay; assay type: cell-based; conditions: HBL1
Method in brief: as §1

Kasumi-1 = assay: alamarBlue cell proliferation assay; assay type: cell-based; conditions: Homo sapiens
Method in brief: as §1

RL = assay: alamarBlue cell proliferation assay; assay type: cell-based; conditions: Homo sapiens
Method in brief: as §1

HT = assay: alamarBlue cell proliferation assay; assay type: cell-based; conditions: Homo sapiens
Method in brief: as §1

MOLP-8 = assay: alamarBlue cell proliferation assay; assay type: cell-based; conditions: Homo sapiens
Method in brief: as §1

OCI-AML3 = assay: alamarBlue cell proliferation assay; assay type: cell-based; conditions: Homo sapiens, OCI-AML-3
Method in brief: as §1

U-2932 = assay: alamarBlue cell proliferation assay; assay type: cell-based; conditions: Homo sapiens, U2932
Method in brief: as §2

K562 = assay: alamarBlue cell proliferation assay; assay type: cell-based; conditions: Homo sapiens
Method in brief: as §1

MV-4-11B cells [2] = assay: IncuCyte live-cell proliferation and caspase-3/7 apoptosis assay; assay type: cell-based
THP-1 = assay: alamarBlue cell proliferation assay; assay type: cell-based; conditions: Homo sapiens
Method in brief: as §2

MOLM-13 = assay: alamarBlue cell proliferation assay; assay type: cell-based; conditions: Homo sapiens
Method in brief: as §1

SKM-1 = assay: alamarBlue cell proliferation assay; assay type: cell-based; conditions: Homo sapiens
Method in brief: as §1

TMD8 = assay: alamarBlue cell proliferation assay; assay type: cell-based; conditions: Homo sapiens
Method in brief: as §2

L-363 = assay: alamarBlue cell proliferation assay; assay type: cell-based; conditions: Homo sapiens
Method in brief: as §1

MUTZ-3 = assay: alamarBlue cell proliferation assay; assay type: cell-based
Method in brief: as §1

THP-1 AML cells = assay: disseminated AML xenograft efficacy study; assay type: in vivo, CIEA-NOG mice; conditions: BI 894999 daily, 4 mg/kg p.o.
DB = assay: alamarBlue cell proliferation assay; assay type: cell-based; conditions: Homo sapiens
Method in brief: as §1

With `CNc1nc(-c2nc3ccc(N4CCN(C)CC4)cc3n2Cc2ccccc2)cn2c(C)nnc12` [BI 894999] the EC50 (Kasumi-3) was 3.4 ± 1.5 nM, the EC50 (MOLT-3) was 14.4 ± 6.5 nM and the EC50 (MOLP-8 GFP) was 21.5 ± 10.8 nM. It also gave an EC50 (SU-DHL6) of 13.4 ± 1.2 nM, an EC50 (DOHH-2) of 6.2 ± 0.8 nM and an EC50 (NOMO-1) of 5.7 ± 4.1 nM. For the same molecule, the EC50 (OPM-2) was 8.9 ± 4.7 nM, the EC50 (MHH-PREB-1) was 24.4 ± 1.2 nM and the cell cycle effect (MV-4-11B cells [1]) was “G1 arrest”. For the same molecule, the EC50 (THP-1 GFP) was 4.1 ± 2 nM, the EC50 (OCI-Ly19) was 13.2 ± 4.3 nM and the EC50 (MOLM-13 GFP) was 14.3 nM. It also gave an EC50 (HBL-1) of 7.1 ± 5.2 nM, an EC50 (Kasumi-1) of 2.8 ± 0.4 nM and an EC50 (RL) of 18.2 ± 10 nM. For the same molecule, the EC50 (HT) was 11.6 ± 8.1 nM, the EC50 (MOLP-8) was 5.3 ± 2.8 nM and the EC50 (OCI-AML3) was 2.3 ± 0.5 nM. For the same molecule, the EC50 (U-2932) was 4.3 ± 2.1 nM, the EC50 (K562) was > 10000 nM and the “effect on proliferation (IncuCyte)” value (MV-4-11B cells [2]; 10 nM) was “Significant inhibition of proliferation”. For the same molecule, the “time of peak of apoptosis (Caspase-3/7) after start of treatment” value (MV-4-11B cells [2]; dose-range 0.05 to 100 nM) was “around 40 h”, the EC50 (THP-1) was 6.3 ± 2.9 nM and the EC50 (MOLM-13) was 12.8 ± 3.4 nM. The EC50 (SKM-1) was 10.2 ± 1.5 nM, the EC50 (TMD8) was 9.7 ± 3.7 nM and the EC50 (L-363) was 13.7 ± 6.2 nM. For the same molecule, the EC50 (MUTZ-3) was 12.8 ± 11.2 nM, the survival prolongation (THP-1 AML cells) was 22 days and the EC50 (DB) was 11.6 ± 7.6 nM.
